Measured values: ChEMBL document CHEMBL1128426, “Cyclic variations of 3-quinolinecarboxamides and effects on antiherpetic activity” (1995)
Converted amounts (≈) assume the structure as drawn. The source made the active and inactive calls.

Key:
[1] = system: Mus musculus; test: The compound was tested in vivo for the lowest dose(minimum effective dose) at which anti-herpetic activity was observed in terms of survival times of mice after po administration; no activity; assay type: functional, organism-based
[2] = system: Vero; test: In vitro anti-herpetic activity against HSV-2 plaque formation in vero cells.; assay type: functional; details: Chlorocebus sabaeus
Summary of the method: (§1)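 HSV-2 plaque reduction in Vero cells. MIC is the lowest concentration that inhibited plaque formation by 50%. For active compounds, values are the mean of at least two experiments, SD under ±50%.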

[3] = system: Mus musculus; test: The maximum tolerated dose (MTD) was defined as the highest dose of compound that did not show any signs of toxicity in mice after po administration.; assay type: functional
Summary of the method: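 Oral dosing in mice within the HSV-2 infection model. MTD is the highest dose showing no overt signs of toxicity.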

[4] = system: Vero; test: The compound was tested in vitro for the highest concentration (maximum tolerated level) that showed no cellular toxicity by visualization of stained cells.; assay type: functional, Chlorocebus sabaeus
Summary of the method: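 Maximum tolerated level, run alongside the HSV-2 plaque assay in Vero cells: the highest concentration showing no cellular toxicity when the stained cells were inspected visually.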

[5] = system: Mus musculus; test: The compound was tested in vivo for the lowest dose(minimum effective dose) at which anti-herpetic activity was observed in terms of survival times of mice after po administration.; assay type: functional; details: read-out: MED
Summary of the method: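 HSV-2 infection model in mice, test agent given orally. MED is the lowest dose giving survival times statistically different from placebo, based on at least two experiments for active compounds.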

[6] = system: Vero; test: In vitro anti-herpetic activity against HSV-2 plaque formation in vero cells; no activity; assay type: functional, cell-based; details: Chlorocebus sabaeus; summary of the method: as §1
[7] = system: Mus musculus; test: The compound was tested in vivo for the lowest dose(minimum effective dose) at which anti-herpetic activity (HSV-2) was observed in terms of survival times of mice after po administration; no activity; assay type: functional, organism-based

Row | SMILES | MED [1] | MIC [2] | MTD [3] | MTL [4] | minimal effective dose [5] | MIC [6] | MED [7]
1 | CCn1cc2c(=O)[nH]nc-2c2ccc(-c3ccncc3)cc21 | inactive | 27 µg/mL (≈ 93 µM) | >200 mg/kg | 50 µg/mL |  |  | 
2 | NC(=O)c1cn(-c2ccc(F)cc2)c2cc(-c3ccncc3)ccc2c1=O |  | 0.24 µg/mL (≈ 0.668 µM) | 50 mg/kg | 6.25 µg/mL | 25 mg/kg |  | 
3 | CCn1cc(C(N)=O)c(=O)c2ccc(-c3ccncc3)cc21 |  | 6.5 µg/mL (≈ 22.2 µM) | 50 mg/kg | 12.5 µg/mL | 50 mg/kg |  | 
4 | CCn1cc2c(O)cnc-2c2ccc(-c3ccncc3)cc21 |  |  |  | 100 µg/mL |  | inactive | 
5 | Nc1nc2c(ncn2COCCO)c(=O)[nH]1 [ACYCLOVIR] |  | 1.3 µg/mL (≈ 5.77 µM) | >200 mg/kg | >200 µg/mL | 12 mg/kg |  | 
6 | CCn1c(C)c2c(=O)onc-2c2ccc(-c3ccncc3)cc21 | inactive | 2.9 µg/mL (≈ 9.5 µM) | >50 mg/kg | >100 µg/mL |  |  | 
7 | CCn1cc2c(=O)n(-c3ccccc3)nc-2c2ccc(-c3ccncc3)cc21 |  |  |  | >100 µg/mL |  | inactive | 
8 | CCn1c(C)c(C(N)=O)c(=O)c2ccc(-c3ccncc3)cc21 |  |  |  | 50 µg/mL |  | inactive | 
9 | CCn1cc2c(=O)n(C)nc-2c2ccc(-c3ccncc3)cc21 |  |  |  | 3.1 µg/mL |  | inactive | 
10 | CCn1cc2c(=O)onc-2c2ccc(-c3ccncc3)cc21 |  | 6.3 µg/mL (≈ 21.6 µM) | >400 mg/kg | >100 µg/mL |  |  | inactive
11 | CCn1cc2c(=O)ncnc-2c2ccc(-c3ccncc3)cc21 |  |  |  | >100 µg/mL |  | inactive | 
